Measured values from ChEMBL document CHEMBL1145845, “Acetogenins as selective inhibitors of the human ovarian 1A9 tumor cell line” (2003).
In brackets after ≈: the same amount, converted by molar mass. Activity calls are given as the source filed them.

Legend:
1A9 = test: Effective dose required for inhibitory activity against 1A9 human tumor cell line.; type: functional; conditions: read-out: ED50 (the source's name)
In short: (§1)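 Human tumor lines were grown in RPMI-1640 with 25 mM HEPES, 0.25% sodium bicarbonate, 10% FBS and 100 µg/mL kanamycin. KB-VIN is a vincristine-resistant KB subline, and PTX10 is a 1A9 subline with mutated β-tubulin. Trypsinized cells (1500–7500/well) got compound from DMSO stock for 3 days continuous. Cells were fixed with cold 50% TCA, stained with 0.4% SRB, and read at 562 nm. ED50 is the 50% growth-reduction concentration; not active means ≤5% inhibition at the top concentration.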

1A9/ptx-10 [1] = test: Percent inhibition against PTX10 human tumor cell line at >10 ug/mL; type: functional
KB [2] = test: Effective dose required for inhibitory activity against KB-VIN human tumor cell line.; type: functional; conditions: read-out: ED50 (the source's name); in short: as §1
KB [3] = test: Effective dose required for inhibitory activity against KB human tumor cell line.; type: functional; conditions: read-out: ED50 (the source's name); in short: as §1
PC-3 = test: Effective dose required for inhibitory activity against PC-3 human tumor cell line.; type: functional; conditions: read-out: ED50 (the source's name); in short: as §1
HCT-8 = test: Effective dose required for inhibitory activity against HCT-8 human tumor cell line.; type: functional; conditions: read-out: ED50 (the source's name); in short: as §1
HOS = test: Effective dose required for inhibitory activity against HOS human tumor cell line.; type: functional; conditions: read-out: ED50 (the source's name); in short: as §1
MCF7 = test: Effective dose required for inhibitory activity against MCF-7 human tumor cell line.; type: functional; conditions: read-out: ED50 (the source's name); in short: as §1
SK-MEL-2 = test: Effective dose required for inhibitory activity against SK-MEL-2 human tumor cell line.; type: functional; conditions: read-out: ED50 (the source's name); in short: as §1
CAKI-1 [4] = test: Effective dose required for inhibitory activity against CAK1 human tumor cell line; type: functional; conditions: read-out: ED50 (the source's name); in short: as §1
A549 = test: Effective dose required for inhibitory activity against A549 human tumor cell line.; type: functional; conditions: read-out: ED50 (the source's name); in short: as §1
1A9/ptx-10 [5] = test: Effective dose required for inhibitory activity against PTX10 human tumor cell line; type: functional; conditions: read-out: ED50 (the source's name); in short: as §1
CAKI-1 [6] = test: Effective dose required for inhibitory activity against CAK1 human tumor cell line; Not active; type: functional, cell-based; in short: as §1

SMILES | EC50 (1A9) [ng/mL] | Inhibition (1A9/ptx-10 [1]) [%] | EC50 (KB [2]) [µg/mL] | EC50 (KB [3]) [µg/mL] | EC50 (PC-3) [µg/mL] | EC50 (HCT-8) [µg/mL] | EC50 (HOS) [µg/mL] | EC50 (MCF7) [µg/mL] | EC50 (SK-MEL-2) [µg/mL] | EC50 (CAKI-1 [4]) [µg/mL] | EC50 (A549) [µg/mL] | EC50 (1A9/ptx-10 [5]) [µg/mL] | NA (CAKI-1 [6])
CCCCCCCCCCCCCC[C@@H](O)[C@H]1CC[C@H]([C@H](O)CCC(O)CCCCCCCC2=C[C@H](C)OC2=O)O1 (stereo not given in full) | 810 (≈ 1.39 µM) | 43 | > 20 | 17.3 (≈ 29.8 µM) | 16.8 (≈ 28.9 µM) | 20 (≈ 34.4 µM) | > 20 | 9 (≈ 15.5 µM) | > 20 | > 20 | 20 (≈ 34.4 µM) |  | 
CCCCCC(O)C(O)CCCCCC[C@@H](O)[C@H]1CC[C@H](CCCCCCCCCC[C@@H](O)CC2=C[C@H](C)OC2=O)O1 (stereo not given in full) [MURICIN A] | 330 (≈ 0.553 µM) |  | 15 (≈ 25.1 µM) | 12.8 (≈ 21.4 µM) | 14.1 (≈ 23.6 µM) | 15 (≈ 25.1 µM) | 18.4 (≈ 30.8 µM) | 6 (≈ 10.1 µM) | 18 (≈ 30.2 µM) | > 20 | 16.8 (≈ 28.1 µM) | 8.2 (≈ 13.7 µM) | 
CCCCCC[C@H](O)CCC[C@H](O)[C@H]1CC[C@H]([C@H]2CC[C@H]([C@H](O)CCCCCCCCCCCCC3=C[C@H](C)OC3=O)O2)O1 [SQUAMOCIN] | 0.32 (≈ 0.000514 µM) |  | 12 (≈ 19.3 µM) | 8.1 (≈ 13 µM) | 11.1 (≈ 17.8 µM) | 9.8 (≈ 15.7 µM) | 8.5 (≈ 13.6 µM) | 6 (≈ 9.63 µM) | 16.5 (≈ 26.5 µM) | 13.5 (≈ 21.7 µM) | 9.3 (≈ 14.9 µM) | 7 (≈ 11.2 µM) | 
CCCCCCCCCCCC[C@@H](O)[C@H]1CC[C@H]([C@H](O)CCCCC(=O)CCCCC[C@@H](O)CC2=C[C@H](C)OC2=O)O1 [ANNONACINONE] | 740 (≈ 1.24 µM) | 36 | > 20 | 18.3 (≈ 30.8 µM) | > 20 | > 20 | > 20 | 11.5 (≈ 19.3 µM) | > 20 | > 20 | > 20 |  | 
CCCCCCCCCC[C@H](O)[C@H]1CC[C@H]([C@H]2CC[C@H]([C@H](O)CCCCCCCC[C@@H](O)CC3=C[C@H](C)OC3=O)O2)O1 [MOLVIZARIN] | 0.005 (≈ 8.41e-06 µM) |  | 13.9 (≈ 23.4 µM) | 10 (≈ 16.8 µM) | 12.9 (≈ 21.7 µM) | 14.9 (≈ 25 µM) | 9.9 (≈ 16.6 µM) | 7.7 (≈ 12.9 µM) | 16.4 (≈ 27.6 µM) | 16.4 (≈ 27.6 µM) | 12.9 (≈ 21.7 µM) | 8.7 (≈ 14.6 µM) | 
CCCCCCCCC[C@H](O)[C@@H]1CC[C@@H]([C@@H]2CC[C@@H](CCCCCCCCCC[C@H](O)CC3=C[C@H](C)OC3=O)O2)O1 | 1930 (≈ 3.33 µM) | 30 | > 20 | 13.5 (≈ 23.3 µM) | 14.5 (≈ 25 µM) | 13.8 (≈ 23.8 µM) | 16 (≈ 27.6 µM) | 7.6 (≈ 13.1 µM) | 15.3 (≈ 26.4 µM) | 17.8 (≈ 30.7 µM) | 17.2 (≈ 29.7 µM) |  | 
CCCCCCCC/C=C\CC[C@H](O)[C@@H]1CC[C@@H]([C@H](O)CCCCC(O)CCCCCC(O)CC2=C[C@H](C)OC2=O)O1 (stereo not given in full) | 930 (≈ 1.56 µM) | 40 | 17.5 (≈ 29.4 µM) | 13 (≈ 21.9 µM) | 15.3 (≈ 25.7 µM) | 14.4 (≈ 24.2 µM) | 17 (≈ 28.6 µM) | 7.6 (≈ 12.8 µM) | 17 (≈ 28.6 µM) | 19 (≈ 31.9 µM) | 17 (≈ 28.6 µM) |  | 
CCCCCCCCCCCC[C@@H](O)[C@H]1CC[C@@H]([C@@H](O)CCCCCCC(O)CCCCC[C@@H](O)CC2=C[C@H](C)OC2=O)O1 (stereo not given in full) | 80 (≈ 0.128 µM) |  | 14 (≈ 22.4 µM) | 10.8 (≈ 17.3 µM) | 14 (≈ 22.4 µM) | 15 (≈ 24 µM) | 15 (≈ 24 µM) | 6.6 (≈ 10.6 µM) | 15.1 (≈ 24.2 µM) | 17.3 (≈ 27.7 µM) | 14.5 (≈ 23.2 µM) | 8.7 (≈ 13.9 µM) | 
CCCCCC(O)C(O)CCCCCC[C@H](O)[C@@H]1CC[C@H](CCCCCCCCCC[C@H](O)CC2=C[C@H](C)OC2=O)O1 (stereo not given in full) [MURICIN B] | 520 (≈ 0.871 µM) | 26 | > 20 | > 20 | > 20 | > 20 | > 20 | 15.5 (≈ 26 µM) | > 20 |  | > 20 |  | inactive
CC(=O)O[C@H]1C(=O)[C@@]2(C)[C@H]([C@H](OC(=O)c3ccccc3)[C@]3(O)C[C@H](OC(=O)[C@H](O)[C@@H](NC(=O)c4ccccc4)c4ccccc4)C(C)=C1C3(C)C)[C@]1(OC(C)=O)CO[C@@H]1C[C@@H]2O [PACLITAXEL] | 2 (≈ 0.00234 µM) |  |  | 0.001 (≈ 0.00117 µM) |  | 0.011 (≈ 0.0129 µM) |  |  |  |  | 0.005 (≈ 0.00586 µM) | 0.041 (≈ 0.048 µM) | 
CCCCCCCCCCCCC(O)C(O)CCC(O)[C@H]1CC[C@H](CCCCCCC[C@@H](O)CC2=C[C@H](C)OC2=O)O1 (stereo not given in full) | 70 (≈ 0.117 µM) | 37 | > 20 | > 20 | > 20 | > 20 | > 20 | 11.5 (≈ 19.3 µM) | > 20 | > 20 | > 20 |  | 
CCCCCCCCCCCCCCCCCC1OC1C1OC1CCCCCCCCC1=C[C@H](C)OC1=O (stereo not given in full) | 8800 (≈ 16.5 µM) | 15 | > 20 | > 20 | > 20 | > 20 | > 20 | > 20 | > 20 |  | > 20 |  | inactive
CCCCCCCC(O)C(O)CCCC[C@@H](O)[C@H]1CC[C@H](CCCCCCCCCCCCC2=C[C@H](C)OC2=O)O1 (stereo not given in full) | 770 (≈ 1.33 µM) | 37 | > 20 | 15.1 (≈ 26 µM) | 17.5 (≈ 30.1 µM) | > 20 | > 20 | 10.5 (≈ 18.1 µM) | 17.5 (≈ 30.1 µM) | > 20 | > 20 |  | 
CCCCCCCCCCCC[C@@H](O)[C@H]1CC[C@@H]([C@@H](O)CCCCC(=O)CCCCCCCC2=C[C@H](C)OC2=O)O1 [COROSSOLONE] | 820 (≈ 1.42 µM) | 37 | > 20 | 18 (≈ 31.1 µM) | 13.5 (≈ 23.3 µM) | > 20 | > 20 | 7.9 (≈ 13.6 µM) | 18.8 (≈ 32.5 µM) | > 20 | 19 (≈ 32.8 µM) |  | 
CCCCCCCC(O)C(O)CC[C@H](O)[C@@H]1CC[C@@H](CCCCCCCCCC[C@H](O)CC2=C[C@H](C)OC2=O)O1 (stereo not given in full) | 680 (≈ 1.2 µM) | 27 | > 20 | 18 (≈ 31.6 µM) | > 20 | > 20 | > 20 | 15.5 (≈ 27.2 µM) | > 20 | > 20 | > 20 |  | 
CCCCCCCCCCCCCC[C@@H](O)[C@H]1CC[C@H]([C@H](O)CCCCC(O)CCCCCC(O)CC2=C[C@H](C)OC2=O)O1 (stereo not given in full) | 500 (≈ 0.8 µM) |  | 13.3 (≈ 21.3 µM) | 9 (≈ 14.4 µM) | 12.2 (≈ 19.5 µM) | 12.7 (≈ 20.3 µM) | 13.6 (≈ 21.8 µM) | 5.6 (≈ 8.96 µM) | 15 (≈ 24 µM) | 16 (≈ 25.6 µM) | 11.5 (≈ 18.4 µM) | 7.2 (≈ 11.5 µM) | 
